Reference: ChEMBL document CHEMBL4725276, “Strategies towards potent trypanocidal drugs: Application of Rh-catalyzed [2 + 2 + 2] cycloadditions, sulfonyl phthalide annulation and nitroalkene reactions for the synthesis of substituted quinones and their evaluation against Trypanosoma cruzi” (Bioorg Med Chem, 2020)

Experiments:
[1] = tested on: Trypanosoma cruzi; experiment: Trypanocidal activity against Trypanosoma cruzi Y strain bloodstream trypomastigotes isolated from infected Albino Swiss mouse assessed as lysis of parasite in presence of 5 % mouse blood incubated for 24 hrs by Neubauer chamber method; type: functional, organism-based
Outline: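 Y-strain bloodstream trypomastigotes were isolated from infected mice at peak parasitemia by differential centrifugation and suspended at 10x10⁶ parasites/mL in DMES. They were mixed 1:1 with compound prepared at 2x final (DMSO final ≤0.1%) and incubated 24 h at 4 °C with 5% mouse blood, with benznidazole as control.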

[2] = Cytotoxicity against albino Swiss mouse Peritoneal macrophages in absence of mouse blood incubated for 24 hrs in absence of mouse blood by PrestoBlue dye based fluorescence assay; type: cell-based, Peritoneal macrophage; conditions: read-out: LD50
Outline: (§1)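 Primary peritoneal macrophages from Albino Swiss mice, 2.5 x 10⁴ cells/well in RPMI-1640 (pH 7.2, 10% foetal bovine serum, 2 mM glutamine), preincubated 24 h at 37 °C. Treated in fresh supplemented medium for 24 h at 37 °C. PrestoBlue added, 2 h incubation, read at 560 and 590 nm. LC₅₀/24 h is the concentration damaging 50% of cells, from reduction relative to untreated cells.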

[3] = tested on: Trypanosoma cruzi; experiment: Trypanocidal activity against Trypanosoma cruzi Y strain bloodstream trypomastigotes isolated from infected Albino Swiss mouse assessed as lysis of parasite in absence of mouse blood incubated for 24 hrs by Neubauer chamber method; type: functional, organism-based
Outline: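 Bloodstream trypomastigotes (Y strain) were taken from mice at peak parasitemia by differential centrifugation and resuspended at 10x10⁶/mL in DMES. Equal volumes of suspension and compound at twice final concentration (DMSO final ≤0.1%) were incubated 24 h at 37 °C with no blood added, with benznidazole as control.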

[4] = Cytotoxicity against albino Swiss mouse Peritoneal macrophages in presence of 5 % mouse blood incubated for 24 hrs by PrestoBlue dye based fluorescence assay; type: cell-based, Peritoneal macrophage; conditions: read-out: LD50; outline: as §1
[5] = Selectivity index, ratio of LD50 for cytotoxicity against albino Swiss mouse peritoneal macrophages to IC50 for Trypanocidal activity against Trypanosoma cruzi Y strain bloodstream trypomastigotes isolated from infected albino Swiss mouse in presence of 5 % mouse blood; type: toxicity; conditions: read-out: Selectivity Index
Outline: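 Combines the macrophage LD₅₀/24 h with the trypanocidal IC₅₀/24 h, parasite assay run in 5% mouse blood at 4 °C. Y strain bloodstream trypomastigotes from infected Albino Swiss mice (peak parasitemia, differential centrifugation) were suspended at 10x10⁶/mL in DMES. They were mixed 1:1 with compound at twice the final concentration (DMSO ≤0.1% final) for 24 h. Neubauer chamber counts; IC₅₀ is 50% lysis; mean ± SD of at least three independent experiments.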

[6] = tested on: Trypanosoma cruzi; experiment: Potency index, ratio of benznidazole IC50 to compound IC50 for trypanocidal activity against Trypanosoma cruzi Y strain bloodstream trypomastigotes isolated from infected Albino Swiss mouse assessed as lysis of parasite in presence of 5 % mouse blood incubated for 24 hrs by Neubauer chamber method; type: functional
[7] = Selectivity index, ratio of LD50 for cytotoxicity against albino Swiss mouse peritoneal macrophages to IC50 for Trypanocidal activity against Trypanosoma cruzi Y strain bloodstream trypomastigotes isolated from infected albino Swiss mouse in absence of mouse blood; type: toxicity; conditions: read-out: Selectivity Index
Outline: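 Combines the macrophage LD₅₀/24 h with the trypanocidal IC₅₀/24 h, parasite assay run without blood at 37 °C. Y strain bloodstream trypomastigotes were taken from infected Albino Swiss mice at peak parasitemia by differential centrifugation, at 10x10⁶/mL in DMES. They were mixed 1:1 with compound at twice the final concentration (DMSO ≤0.1% final) for 24 h. Neubauer counts; IC₅₀ is 50% lysis.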

Row | Structure (SMILES) | IC50 [1] [µM] | other results
1 | Cc1ccc(S(=O)(=O)n2c3ccccc3c3c(-c4ccccc4)c4c(cc32)C(=O)C=CC4=O)cc1 | 122 | –
2 | COc1ccc(-c2cn(-c3ccccc3)c3c2C(=O)c2ccccc2C3=O)cc1 | > 500 | –
3 | COC(=O)C1(C(=O)OC)Cc2c(O)c3c(c(O)c2C1)C(=O)C(OC)=CC3=O | > 500 | –
4 | Cc1cc2oc3c(c2cc1C)C(=O)c1ccccc1C3=O | > 500 | –
5 | CCOc1cccc2c3c(oc12)C(=O)c1ccccc1C3=O | > 500 | –
6 | O=C1c2ccccc2C(=O)c2c1oc1ccccc21 | > 500 | –
7 | COC(=O)C1(C(=O)OC)Cc2cc3c(cc2C1)C(=O)C(OC)=CC3=O | > 500 | –
8 | Cc1ccc(-c2cn(-c3cccc(Br)c3)c3c2C(=O)c2ccccc2C3=O)cc1 | > 500 | –
9 | COc1ccc(-n2cc(-c3ccc(C)cc3)c3c2C(=O)c2ccccc2C3=O)cc1 | > 500 | –
10 | O=C1c2ccccc2C(=O)c2c(-c3ccccc3[N+](=O)[O-])coc21 | > 500 | –
11 | O=C(Cn1ccnc1[N+](=O)[O-])NCc1ccccc1 [BENZNIDAZOLE] | – | CC50 at 24 h [2]: > 1000 µM; IC50 [3]: 8.8 µM
12 | COC1=CC(=O)c2cc3c(c(-c4ccc5c(c4)OCO5)c2C1=O)COC3=O | > 500 | –
13 | Cc1ccc2oc3c(c2c1)C(=O)c1ccccc1C3=O | > 500 | –
14 | COc1ccc(-c2cn(-c3ccc(OC)cc3)c3c2C(=O)c2ccccc2C3=O)cc1 | > 500 | –
15 | O=C1C=CC(=O)c2cc3c(cc21)CCC3 | 49.2 | CC50 at 24 h [4]: 1.7 µM; selectivity ratio [5]: 0.03; Ratio IC50 [6]: 2
16 | COC(=O)C1(C(=O)OC)Cc2cc3c(c(CO[Si](C)(C)C(C)(C)C)c2C1)C(=O)C=CC3=O | > 500 | –
17 | O=C1c2ccccc2C(=O)c2c(-c3ccc(Br)cc3)coc21 | > 500 | –
18 | COC(=O)C1(C(=O)OC)Cc2cc3c(cc2C1)C(=O)C(c1ccccc1Br)=CC3=O | 51.5 | CC50 at 24 h [4]: 3.8 µM; selectivity ratio [5]: 0.07
19 | COC(=O)C1(C(=O)OC)Cc2cc3c(cc2C1)C(=O)C=CC3=O | 51.5 | CC50 at 24 h [4]: 1.6 µM; selectivity ratio [5]: 0.03

Row | Structure (SMILES) | IC50 [1] [µM] | other results
20 | COC(=O)C1(C(=O)OC)Cc2cc3c(c(C(=O)O)c2C1)C(=O)C=CC3=O | > 500 | –
21 | CC(=O)CCC1=C(c2ccco2)C(=O)c2ccccc2C1=O | > 500 | –
22 | O=C1c2ccccc2C(=O)c2c(-c3cccs3)coc21 | > 500 | –
23 | O=C1C=CC(=O)c2cc3c(cc21)COC3 | 193 | –
24 | CC(=O)CCC1=C(c2ccc(F)cc2)C(=O)c2ccccc2C1=O | 114 | CC50 at 24 h [4]: 65.4 µM
25 | COC(=O)C1(C(=O)OC)Cc2cc3c(cc2C1)C(=O)c1ccccc1C3=O | > 500 | –
26 | COC(=O)C1(C(=O)OC)Cc2cc3c(cc2C1)C(=O)C(c1ccccc1)=CC3=O | 369 | –
27 | COc1ccc(-c2cn(-c3ccc(Cl)cc3)c3c2C(=O)c2ccccc2C3=O)cc1 | > 500 | –
28 | COc1ccc(-c2cn(-c3ccc(F)cc3)c3c2C(=O)c2ccccc2C3=O)cc1 | > 500 | –
29 | COc1ccc(C2=C(CCC(C)=O)C(=O)c3ccccc3C2=O)cc1 | 109 | CC50 at 24 h [4]: 79 µM; selectivity ratio [5]: 1.38
30 | COc1ccc2oc3c(c2c1)C(=O)c1ccccc1C3=O | > 500 | –
31 | O=C1C=CC(=O)c2c1cc1oc3ccccc3c1c2-c1ccccc1 | 247 | –
32 | COC(=O)C1(C(=O)OC)Cc2c(c(-c3ccc(F)cc3)c3c(c2-c2ccc(F)cc2)C(=O)C=CC3=O)C1 | 3.3 | selectivity ratio [7]: 9.3; CC50 at 24 h [4]: 3 µM; selectivity ratio [5]: 0.89; IC50 [3]: 0.32 µM
33 | Cc1ccc(S(=O)(=O)N2Cc3cc4c(cc3C2)C(=O)C=CC4=O)cc1 | > 500 | –
34 | COc1ccc(-n2cc(-c3ccccc3)c3c2C(=O)c2ccccc2C3=O)cc1 | > 500 | –
35 | COC(=O)C1(C(=O)OC)Cc2cc3c(cc2C1)C(=O)C(Br)=CC3=O | 150 | –
36 | COC(=O)C1(C(=O)OC)Cc2cc3c(cc2C1)C(=O)C(Cl)=CC3=O | 56.6 | CC50 at 24 h [4]: 5 µM; selectivity ratio [5]: 0.09
37 | Cc1ccc(-c2cn(-c3ccc(C)cc3)c3c2C(=O)c2ccccc2C3=O)cc1 | > 500 | –
38 | COc1ccc(-n2cc(-c3ccco3)c3c2C(=O)c2ccccc2C3=O)cc1 | > 500 | –

Row | Structure (SMILES) | IC50 [1] [µM] | other results
39 | COC(=O)C1(C(=O)OC)Cc2cc3c(cc2C1)C(=O)C(c1ccccc1OC)=CC3=O | 102 | –
40 | COc1ccc(-n2cc(-c3ccc(F)cc3)c3c2C(=O)c2ccccc2C3=O)cc1 | > 500 | –
41 | CCCCc1c2c(c(CCCC)c3c1C(=O)C=CC3=O)CN(S(=O)(=O)c1ccc(C)cc1)C2 | > 500 | –
42 | COC(=O)C1(C(=O)OC)Cc2cc3c(cc2C1)C(=O)C(I)=CC3=O | 51.3 | CC50 at 24 h [4]: 1.6 µM; selectivity ratio [5]: 0.03
43 | Cc1ccc(-c2cn(-c3ccc(Br)cc3)c3c2C(=O)c2ccccc2C3=O)cc1 | > 500 | –
44 | COC(=O)C1(C(=O)OC)Cc2cc3c(cc2C1)C(=O)C(N(C)c1ccccc1)=CC3=O | > 500 | –
45 | COC(=O)C1(C(=O)OC)Cc2cc3c(cc2C1)C(=O)C(c1ccc(C(F)(F)F)cc1)=CC3=O | 362 | –
46 | COc1ccc(-c2coc3c2C(=O)c2ccccc2C3=O)cc1 | > 500 | –
47 | COC(=O)C1(C(=O)OC)Cc2c(c(-c3ccccc3)c3c(c2-c2ccccc2)C(=O)C=CC3=O)C1 | 2.5 | selectivity ratio [7]: 3.7; CC50 at 24 h [4]: 1.6 µM; selectivity ratio [5]: 0.6; IC50 [3]: 0.44 µM
48 | COC(=O)C1(C(=O)OC)Cc2cc3c(c(O)c2C1)C(=O)C=C(OC)C3=O | > 500 | –
49 | COC(=O)C1(C(=O)OC)Cc2c(C)c3c(c(C)c2C1)C(=O)C=CC3=O | > 500 | –
50 | COC(=O)C1(C(=O)OC)Cc2c(c(-c3ccc(OC)cc3)c3c(c2-c2ccc(OC)cc2)C(=O)C=CC3=O)C1 | 2.3 | selectivity ratio [7]: 13.9; CC50 at 24 h [4]: 1.9 µM; selectivity ratio [5]: 0.81; IC50 [3]: 0.14 µM
51 | CSc1ccc(-c2coc3c2C(=O)c2ccccc2C3=O)cc1 | > 500 | –
52 | CCCCc1c2c(cc3c1C(=O)C=CC3=O)CC(C(=O)OC)(C(=O)OC)C2 | 64.4 | CC50 at 24 h [4]: 4.2 µM; selectivity ratio [5]: 0.07
53 | O=C1c2ccccc2C(=O)c2c(-c3ccc(F)cc3)coc21 | > 500 | –
54 | CCCCn1cc(-c2ccc(Cl)cc2)c2c1C(=O)c1ccccc1C2=O | > 500 | –
55 | COc1ccc(-n2cc(-c3ccc(Cl)cc3)c3c2C(=O)c2ccccc2C3=O)cc1 | > 500 | –
56 | COC(=O)C1(C(=O)OC)Cc2cc3c(cc2C1)C(=O)C(C)=C(C)C3=O | > 500 | –
